Series [1] is described as follows: half life required for 50% hydrolysis of compound to AZT upon incubation in NHS. The format is ADME, organism-based. The following applies: human, NHS (human serum). The procedure, abridged: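 Incubation at 37 °C in normal human serum. Samples were quenched with ice-cold methanol, centrifuged and filtered, then run on HPLC at 267 nm. t1/2 is the time to 50% hydrolysis to AZT.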

Series [2] relates to MT4. The series can be described thus: Concentration required to inhibit the cytopathicity of HIV-1 strain BRU by 50% in MT-4 cells (expressed in AZT equivalent). Format: functional, cell-based. Particulars: Homo sapiens. The procedure, abridged:
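MT-4 cells (3 × 10⁵), cultured in RPMI/10% FCS, were pretreated with compound for 1 h at 37 °C. Cells were then infected with HIV-1 BRU (MOI 0.1 CCID/cell) for 1 h, washed three times and cultured 7 days with or without compound, with medium renewed on day 3. Cytopathicity was scored microscopically, in duplicate. Final DMSO was <2%, with DMSO-matched standard assays.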
A general note: Cytopathic effects are the visible damage that an infection or toxin causes in cultured cells.

The subject of series [3] is MT4. The series can be described thus: Concentration required to inhibit the cytopathicity of HIV-1 strain IIIB by 50% in MT-4 cells (expressed in AZT equivalent). Format: functional, cell-based. Particulars: Homo sapiens. An outline of the steps:
(§1)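 MT-4 cells in RPMI 1640 with 10% heat-inactivated FCS, 2 mM L-glutamine, 0.1% bicarbonate and 20 µg/mL gentamicin were infected with HIV-1 IIIB before compound was added. Inhibition of virus-induced cytopathicity was read 5 days after infection.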

The subject of series [4] is MT4. The series can be described thus: Concentration required to cause 50% death of uninfected MT-4 cells (expressed in AZT equivalent). The format is functional, Homo sapiens. The procedure, abridged: (§2)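 Uninfected MT-4 cells were exposed to compound. Growth was followed and viability measured by trypan blue exclusion, or as viability of mock-infected cells on day 5. CC50 is the concentration giving 50% cell death.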

Another series is filed under the species Homo sapiens. Briefly: % Nucleoside derivatives released after 48 hr of hydrolysis at pH 7.2. Format: functional. An outline of the steps:
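Incubation at 37 °C for 48 h in normal human serum (pH 7.2). Aliquots were quenched in ice-cold methanol and centrifuged, and supernatants were filtered. HPLC used a 20–100% solvent B gradient over 20 min with detection at 267 nm. Percent of AZT and succinate-AZT released was calculated from peak areas.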

The test system of series [5] is MT4. The series can be described thus: Concentration required to inhibit the cytopathicity of HIV-1 strain IIIB by 50% in MT-4 cells (expressed in k-carrageenan equivalent). The format is functional, cell-based. Particulars: Homo sapiens. An outline of the steps: as §1
In series [6] the test system is MT4. Briefly: Concentration required to cause 50% death of uninfected MT-4 cells (expressed in k-carrageenan equivalent). The format is functional, Homo sapiens. An outline of the steps:
as §2

One may read the half-life as the time needed for the level to fall by half in the phase considered. Read a high half-life as slow loss. What is called EC50 is the concentration that produces a half-maximal response. One may read the CC50 as the concentration at which the toxic effect on the cells reaches its halfway point.

Where “and” joins values, the source holds several entries; their conditions need not be identical. Identical values can stand only once. Some results are limits rather than exact numbers.

In turn, `Cc1cn([C@H]2C[C@H](N=[N+]=[N-])[C@@H](COC(=O)CCC(=O)O)O2)c(=O)[nH]c1=O` showed a half-life in series [1] of 25 h. Also, the values for the EC50 in the series with MT4 [2] and with MT4 [3] were 15 nM and 65 nM, respectively. In addition, the cytotoxic concentration (CC50) with MT4 [4] was > 50000 nM and 130000 nM. Besides, the Release in the series filed under Homo sapiens came to 100%.
In the case of `CO[C@H]1O[C@@H]2CO[C@@H]([C@H]1O)[C@H]2O[C@@H]1O[C@H](CO)[C@H](OS(=O)(=O)[O-])[C@H](O[C@H]2O[C@@H]3CO[C@@H]([C@H]2O)[C@H]3O[C@@H]2O[C@H](COC(=O)CCC(=O)OC[C@H]3O[C@@H](n4cc(C)c(=O)[nH]c4=O)C[C@@H]3N=[N+]=[N-])[C@H](OS(=O)(=O)[O-])[C@H](O[C@H]3O[C@@H]4CO[C@@H]([C@H]3O)[C@H]4O[C@@H]3O[C@H](CO)[C@H](OS(=O)(=O)[O-])[C@@H](O[C@H]4O[C@@H]5CO[C@@H]([C@H]4O)[C@H]5O[C@@H]4O[C@H](CO)[C@H](OS(=O)(=O)[O-])[C@H](O[C@H]5O[C@@H]6CO[C@@H]([C@H]5O)[C@H]6O[C@@H]5O[C@H](COC(=O)CCC(=O)OC[C@H]6O[C@@H](n7cc(C)c(=O)[nH]c7=O)C[C@@H]6N=[N+]=[N-])[C@H](OS(=O)(=O)[O-])[C@H](O[C@H]6O[C@@H]7CO[C@@H]([C@H]6O)[C@H]7O[C@@H]6O[C@H](CO)[C@H](OS(=O)(=O)[O-])[C@@H](O[C@H]7O[C@@H]8CO[C@@H]([C@H]7O)[C@H]8O[C@@H]7O[C@H](CO)[C@H](OS(=O)(=O)[O-])[C@H](O[C@H]8O[C@@H]9CO[C@@H]([C@H]8O)[C@H]9O[C@@H]8O[C@H](COC(=O)CCC(=O)OC[C@H]9O[C@@H](n%10cc(C)c(=O)[nH]c%10=O)C[C@@H]9N=[N+]=[N-])[C@H](OS(=O)(=O)[O-])[C@H](O[C@H]9O[C@@H]%10CO[C@@H]([C@H]9O)[C@H]%10O[C@@H]9O[C@H](CO)[C@H](OS(=O)(=O)[O-])[C@H](C)[C@H]9O)[C@H]8O)[C@H]7O)[C@H]6O)[C@H]5O)[C@H]4O)[C@H]3O)[C@H]2O)[C@H]1O.[Na+].[Na+].[Na+].[Na+].[Na+].[Na+].[Na+].[Na+].[Na+]`, the EC50 came out at 109 nM with MT4 [3] and 1.6 µg/mL in the series with MT4 [5]. In addition, the CC50 is 300 µg/mL with MT4 [6] and 300 µg/mL in the series on MT4 [6] (Homo sapiens, MT4, read-out: CC50). In addition, in the series filed under Homo sapiens, the Release was 39%.
Turning to `Cc1cn([C@H]2C[C@H](N=[N+]=[N-])[C@@H](CO)O2)c(=O)[nH]c1=O` [ZIDOVUDINE], in the series on MT4 [2], the EC50 turned out to be 25 nM. The 50% cytotoxic concentration (CC50) in the series on MT4 [4] is > 100000 nM and 42000 nM.

The values above are taken from ChEMBL document CHEMBL1135888, “Synthesis of new covalently bound kappa-carrageenan-AZT conjugates with improved anti-HIV activities” (J Med Chem, 2002).
